How the values were obtained:
[1] = Cytotoxicity against human non-small-cell lung carcinoma cell line H460 (NSCLC-H460); format: functional, cell-based
Outline: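 Logarithmically growing cells were seeded in duplicate, exposed to drug for 1 h starting 24 h after seeding, and counted by Coulter counter 72 h after exposure. Drug was dissolved in DMSO before dilution. The IC50 is the concentration giving a 50% decrease in growth relative to untreated control.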

NCI-H460 [2] = test: Complete response CD1 mice with human Non-Small-Cell tumor xenograft at a oral dose of 15 mg/kg; format: functional
Outline: (§1)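 Nude athymic CD1 mice, 8–10 weeks old, carrying serially passaged human lung tumor fragments implanted s.c. in both flanks. Oral dosing in 10 mL/kg on a q4dx4 schedule, begun once tumors were visible but not yet measurable. Complete response means no detectable tumor for at least 10 days after the end of treatment.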

NCI-H460 [3] = test: Percentage of body weight loss in CD1 mice with human Non-Small-Cell tumor xenograft at a oral dose of 5 mg/kg; format: functional
Outline: (§2)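 Nude athymic CD1 mice, 8–10 weeks old, bearing s.c. human lung tumor xenografts in both flanks. Given oral drug in 10 mL/kg on a q4dx4 schedule, beginning when tumors were visible but not measurable. Read-out is percent body weight loss after drug treatment.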

[4] = No. of dead mice/ total No. of mice bearing lung carcinoma LX-1 at a oral dose of 15 mg/kg; format: ADME, organism-based; design: dose 15 mg/kg, route oral; conditions: mouse, in vivo
Outline: (§3)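 Human lung tumor s.c. xenografts (fragments, both flanks) in nude athymic CD1 mice aged 8–10 weeks. Oral q4dx4 dosing at 10 mL/kg, begun when tumors were visible but not measurable. Toxicity is recorded as the number of dead mice over the total number of treated mice.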

[5] = Complete response in mice bearing lung carcinoma LX-1 at a oral dose of 15 mg/kg; format: functional, Mus musculus; outline: as §1
NCI-H460 [6] = test: Percentage inhibition of tumor volume in treated versus control mice against human Non-Small-Cell tumor xenograft at a oral dose of 15 mg/kg; format: functional; conditions: Mus musculus
Outline: (§4)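 Nude athymic CD1 mice, 8–10 weeks old, with human lung tumor fragments implanted s.c. in both flanks. Oral dosing in 10 mL/kg, q4dx4, started when tumors were visible but not measurable. Tumor volume = d²×D/2 from caliper diameters. Percent inhibition of treated versus control volume taken 7–10 days after the last dose. Volumes compared by Student's t test, P<0.05.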

NCI-H460 [7] = test: Complete response in CD1 mice with human Non-Small-Cell tumor at a oral dose of 15 mg/kg after treatment with compound; format: functional
Outline: (§5)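 Nude athymic CD1 mice, 8–10 weeks old, bearing s.c. human lung tumor xenografts (tumor fragments implanted in both flanks). Oral dosing on a q4dx4 schedule at 10 mL/kg, starting when tumors were visible but not measurable. A complete response was scored as no evidence of tumor for at least 10 days after the end of treatment.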

NCI-H460 [8] = test: Log 10 cell kill induced in mice with human Non-Small-Cell tumor xenograft at a oral dose of 5 mg/kg; format: functional
Outline: (§6)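 Nude athymic CD1 mice, 8–10 weeks, carrying s.c. human lung tumor fragments in both flanks. Given per os on a q4dx4 schedule at 10 mL/kg, starting when tumors were visible but not measurable. Volume = d²×D/2. Log10 cell kill = T−C/3.32 × tumor doubling time, where T and C are the days for treated and control tumors to reach a mean volume of 1000 mm³.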

Homo sapiens = test: Percentage inhibition of tumor volume in treated versus control mice against human Non-Small-Cell tumor xenograft at a oral dose of 5 mg/kg; format: functional; outline: as §4
NCI-H460 [9] = test: Complete response in CD1 mice with human Non-Small-Cell tumor at a oral dose of 5 mg/kg after treatment with compound; format: functional; outline: as §1
[10] = Percentage of body weight loss in mice bearing lung carcinoma LX-1 at a oral dose of 15 mg/kg; format: functional, Mus musculus; outline: as §2
[11] = Percentage inhibition of tumor volume in treated versus control mice bearing lung carcinoma LX-1 at a oral dose of 15 mg/kg; format: functional; conditions: Mus musculus; outline: as §4
[12] = Percentage of body weight loss CD1 mice with human Non-Small-Cell tumor xenograft at a oral dose of 9 mg/kg; format: functional; conditions: dose 15 mg/kg, in the assay text read “oral dose of 15 mg/kg” for “oral dose of 9 mg/kg”; outline: as §2
NCI-H460 [13] = test: Percentage of body weight loss of CD1 mice after treatment with compound; format: functional, Homo sapiens; outline: as §2
NCI-H460 [14] = test: Complete response in CD1 mice with human Non-Small-Cell tumor xenograft at a oral dose of 9 mg/kg; format: functional; outline: as §1
NCI-H460 [15] = test: Percentage inhibition of tumor volume in treated versus control mice against human Non-Small-Cell tumor xenograft at a oral dose of 9 mg/kg; format: functional; conditions: Mus musculus; outline: as §4
NCI-H460 [16] = test: No. of dead mice/ total no of mice with human Non-Small-Cell tumor xenograft at a oral dose of 5 mg/kg; format: ADME, organism-based; design: dose 5 mg/kg, route oral; conditions: in vivo; outline: as §3
NCI-H460 [17] = test: Complete response in CD1 mice with human Non-Small-Cell tumor at a oral dose of 9 mg/kg after treatment with compound; format: functional; outline: as §5
NCI-H460 [18] = test: (§7) No. of dead mice/ total No. of mice with human Non-Small-Cell tumor xenograft at a oral dose of 9 mg/kg; format: ADME, organism-based; design: dose 9 mg/kg, route oral; conditions: in vivo; outline: as §3
[19] = as §7; format: ADME, organism-based; design: dose 9 mg/kg, route oral; conditions: in vivo; outline: as §3
[20] = Log 10 cell kill induced in mice bearing lung carcinoma LX-1 at a oral dose of 15 mg/kg; format: functional, Mus musculus; outline: as §6

Structure (SMILES)	IC50 [1]	other results
CC[C@@]1(O)C(=O)OCc2c1cc1n(c2=O)Cc2c-1nc1ccccc1c2/C=N/OCC(=O)O	2.33 µM	
CC[C@@]1(O)C(=O)OCc2c1cc1n(c2=O)Cc2c-1nc1ccc(OC)cc1c2/C=N/OC(C)(C)C	0.07 µM	
CC[C@@]1(O)C(=O)OCc2c1cc1n(c2=O)Cc2c-1nc1ccccc1c2/C=N/OC(=O)c1ccccc1	1.77 µM	
CC[C@@]1(O)C(=O)OCc2c1cc1n(c2=O)Cc2c-1nc1ccccc1c2/C=N/OCC(=O)NCCCNS(=O)(=O)c1ccccc1[N+](=O)[O-]	3 µM	
CC[C@@]1(O)C(=O)OCc2c1cc1n(c2=O)Cc2c-1nc1ccccc1c2/C=N/OC	0.04 µM	
CC[C@@]1(O)C(=O)OCc2c1cc1n(c2=O)Cc2c-1nc1ccccc1c2/C=N/OC(C)(C)C(=O)OC(C)(C)C	0.14 µM	
CC[C@@]1(O)C(=O)OCc2c1cc1n(c2=O)Cc2c-1nc1ccccc1c2/C=N/OCc1ccccc1	0.03 µM	
CC[C@@]1(O)C(=O)OCc2c1cc1n(c2=O)Cc2c-1nc1ccccc1c2/C=N/OCc1ccc(N)cc1	0.025 µM	
CC[C@@]1(O)C(=O)OCc2c1cc1n(c2=O)Cc2c-1nc1ccccc1c2/C=N/OCc1ncc[nH]1	0.21 µM	
CC[C@@]1(O)C(=O)OCc2c1cc1n(c2=O)Cc2c-1nc1ccccc1c2/C(=N/O)c1ccccc1	5.13 µM	
CC[C@@]1(O)C(=O)OCc2c1cc1n(c2=O)Cc2c-1nc1ccc(O)cc1c2/C=N/OC(C)(C)C	0.13 µM	
C=CCO/N=C/c1c2c(nc3ccccc13)-c1cc3c(c(=O)n1C2)COC(=O)[C@]3(O)CC	0.06 µM	
CC[C@@]1(O)C(=O)OCc2c1cc1n(c2=O)Cc2c-1nc1ccccc1c2/C=N/OCc1c2ccccc2cc2ccccc12	0.19 µM	
CC[C@@]1(O)C(=O)OCc2c1cc1n(c2=O)Cc2c-1nc1ccccc1c2/C=N/OCCN(C)C	0.3 µM	
CC[C@@]1(O)C(=O)OCc2c1cc1n(c2=O)Cc2c-1nc1ccccc1c2/C=N/Oc1ccccc1	0.16 µM	
CC[C@@]1(O)C(=O)OCc2c1cc1n(c2=O)Cc2c-1nc1ccccc1c2/C=N/OCc1ccc(-c2ccccc2)cc1	0.28 µM	
CC[C@@]1(O)C(=O)OCc2c1cc1n(c2=O)Cc2c-1nc1ccccc1c2/C=N/OC(C)(C)CO	0.34 µM	
CC[C@@]1(O)C(=O)OCc2c1cc1n(c2=O)Cc2c-1nc1ccc(O)cc1c2/C=N/OC	0.2 µM	
CC[C@@]1(O)C(=O)OCc2c1cc1n(c2=O)Cc2c-1nc1ccccc1c2/C=N/OCC(=O)NCCCNC(=O)OC(C)(C)C	1.7 µM	
CC[C@@]1(O)C(=O)OCc2c1cc1n(c2=O)Cc2c-1nc1ccccc1c2/C=N/OC[C@H]1O[C@@H]2OC(C)(C)O[C@@H]2[C@H]2OC(C)(C)O[C@H]21	0.36 µM	

Structure (SMILES)	IC50 [1]	other results
CC[C@@]1(O)C(=O)OCc2c1cc1n(c2=O)Cc2c-1nc1ccccc1c2/C=N/OCC(=O)NCCCN	5.2 µM	
CC[C@@]1(O)C(=O)OCc2c1cc1n(c2=O)Cc2c-1nc1ccccc1c2/C(C)=N/OCc1ccccc1	0.13 µM	
CC[C@@]1(O)C(=O)OCc2c1cc1n(c2=O)Cc2c-1nc1ccccc1c2/C=N/OCc1c(F)c(F)c(F)c(F)c1F	0.028 µM	
CC[C@@]1(O)C(=O)OCc2c1cc1n(c2=O)Cc2c-1nc1ccccc1c2/C=N/OCc1ccc(C)cc1	0.02 µM	
CC[C@@]1(O)C(=O)OCc2c1cc1n(c2=O)Cc2c-1nc1ccccc1c2/C=N/OCCC1CCCN(C)C1 (some centres undefined)	0.1 µM	
CC[C@@]1(O)C(=O)OCc2c1cc1n(c2=O)Cc2c-1nc1ccccc1c2/C=N/OCC1CO1 (some centres undefined)	0.02 µM	
CC[C@@]1(O)C(=O)OCc2c1cc1n(c2=O)Cc2c-1nc1ccccc1c2/C=N/OC(C)(C)C(=O)O	48 µM	
CC[C@@]1(O)C(=O)OCc2c1cc1n(c2=O)Cc2c-1nc1ccccc1c2/C=N/OCCN1CCOCC1	0.08 µM	
CC[C@@]1(O)C(=O)OCc2c1cc1n(c2=O)Cc2c(/C=N/OC(C)(C)C)c3ccccc3[n+]([O-])c2-1	0.07 µM	
CC[C@@]1(O)C(=O)OCc2c1cc1n(c2=O)Cc2c-1nc1ccccc1c2/C=N/O	0.032 µM	
CC[C@@]1(O)C(=O)OCc2c1cc1n(c2=O)Cc2c-1nc1ccccc1c2/C=N/OCc1ccncc1	0.03 µM	
CC[C@@]1(O)C(=O)OCc2c1cc1n(c2=O)Cc2c-1nc1ccccc1c2/C=N/OC(c1ccccc1)(c1ccccc1)c1ccccc1	1.45 µM	
CC[C@@]1(O)C(=O)OCc2c1cc1n(c2=O)Cc2c(/C=N/OC)c3ccccc3[n+]([O-])c2-1	2.4 µM	
CC[C@@]1(O)C(=O)OCc2c1cc1n(c2=O)Cc2c-1nc1ccccc1c2/C=N/OCCN	0.49 µM	
CC[C@@]1(O)C(=O)OCc2c1cc1n(c2=O)Cc2c-1nc1ccccc1c2/C=N/OCc1ccc([N+](=O)[O-])cc1	0.017 µM	
CC[C@@]1(O)C(=O)OCc2c1cc1n(c2=O)Cc2c-1nc1ccccc1c2/C=N/OCC1O[C@H](O)C(O)[C@H](O)[C@H]1O (some centres undefined)	32 µM	
CCc1c2c(nc3ccc(O)cc13)-c1cc3c(c(=O)n1C2)COC(=O)[C@]3(O)CC [7-ETHYL-10-HYDROXYCAMPTOTHECIN]	0.08 µM	
CC[C@@]1(O)C(=O)OCc2c1cc1n(c2=O)Cc2cc3ccccc3nc2-1 [CAMPTOTHECIN]	0.33 µM	
CC[C@@]1(O)C(=O)OCc2c1cc1n(c2=O)Cc2cc3c(CN(C)C)c(O)ccc3nc2-1 [TOPOTECAN]	1.38 µM	CR (NCI-H460 [2]): 0; BWL (NCI-H460 [3]): 0%; Toxicity [4]: 0; CR [5]: 4; inhibition in vivo at 15 mg/kg (NCI-H460 [6]): 98%; LCK (NCI-H460 [7]): 2.1; LCK (NCI-H460 [8]): 1.3; inhibition in vivo at 5 mg/kg (Homo sapiens): 80%; CR (NCI-H460 [9]): 0; BWL [10]: 6%; inhibition in vivo at 15 mg/kg [11]: 99%; BWL [12]: 8%; BWL (NCI-H460 [13]): 0%; CR (NCI-H460 [14]): 0; inhibition in vivo at 9 mg/kg (NCI-H460 [15]): 91%; Toxicity (NCI-H460 [16]): 0; LCK (NCI-H460 [17]): 1.7; Toxicity (NCI-H460 [18]): 0; Toxicity [19]: 0; LCK [20]: 3.7
